Test results as given in ChEMBL document CHEMBL2385037, “Bioactive dimeric carbazole alkaloids from Murraya koenigii” (J Nat Prod, 2013).

Experiments:
Albumin [1] = biological target: T1, Albumin (Bos taurus, UniProt P02769); assay: Binding affinity to bovine serum albumin assessed decrease in fluorescence at 1 to 2.5 uM at 60 nm wavelength by fluorescence spectrophotometric analysis; format: ADME; conditions: cattle, isolated protein
Method in brief: (§1)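 Synchronous fluorescence: BSA (2 μM) is titrated with compound over 0−2.5 μM. Spectra are recorded at wavelength differences Δλ = 15 nm and Δλ = 60 nm.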

Albumin [2] = biological target: T1, Albumin; assay: Binding affinity to bovine serum albumin assessed decrease in fluorescence at 1 to 2.5 uM at 15 nm wavelength by fluorescence spectrophotometric analysis; format: ADME; conditions: cattle, isolated protein; method in brief: as §1
Albumin [3] = biological target: T1, Albumin; assay: Binding affinity to bovine serum albumin assessed blue shift at 3 uM by UV-vis spectrophotometric analysis; format: ADME; conditions: cattle, isolated protein
Albumin [4] = biological target: T1, Albumin; assay: Binding affinity to bovine serum albumin assessed as change in hypochromicity at 1 to 2.5 uM by spectrophotometric analysis relative to control; format: ADME; conditions: cattle, isolated protein
Albumin [5] = biological target: T1, Albumin; assay: Binding affinity to bovine serum albumin assessed as decrease in fluorescence intensity by Stern-Volmer plot analysis; format: ADME; conditions: cattle, isolated protein
Method in brief: (§2)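 Intrinsic fluorescence quenching: emission spectra of BSA (2 μM) are recorded with compound added over 0−2.5 μM. The quenching data are analysed by Stern–Volmer and Scatchard plots to give the quenching constant Kq, the binding constant and the number of binding sites n.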

Albumin [6] = biological target: T1, Albumin; assay: Binding affinity to bovine serum albumin assessed as decrease in fluorescence intensity by Scatchard plot analysis; format: ADME; conditions: cattle, isolated protein; method in brief: as §2
DNA [7] = assay: Displacement of ethidium bromide from calf thymus DNA assessed as decrease in fluorescence intensity by Stern-Volmer plot analysis; format: nucleic-acid assay; conditions: Bos taurus
Method in brief: (§3)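 Ethidium bromide displacement: emission of EB bound to CT-DNA (5 μM) is followed while compound is added over 0−50 μM. The Stern–Volmer Kq is the slope of I0/I versus [Q]. Kapp comes from KEB[EB] = Kapp[compound], taking the compound concentration at 50% loss of EB fluorescence, with KEB = 1.0 × 10^7 M−1 and [EB] = 5 μM.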

DNA [8] = assay: Displacement of ethidium bromide from calf thymus DNA assessed as decrease in fluorescence intensity by spectrophotometric analysis; format: nucleic-acid assay; conditions: Bos taurus; method in brief: as §3
DNA [9] = assay: Displacement of ethidium bromide from calf thymus DNA assessed as […] at 1 to 50 uM by fluorescence spectrophotometric analysis relative to control; format: nucleic-acid assay; conditions: Bos taurus; method in brief: as §3
DNA [10] = assay: Binding affinity to calf thymus DNA assessed as change in hypochromicity at 50 uM by UV-vis titration relative to control; format: nucleic-acid assay; conditions: Bos taurus
Method in brief: (§4)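 CT-DNA absorption titration: compound held at 50 μM while CT-DNA is raised over 0−25 μM, and electronic absorption spectra are recorded. The intrinsic binding constant Kb is fitted from [DNA]/(εa − εf) versus [DNA], with DNA counted in base pairs. εa = Aobs/[compound]; εf and εb are the free and fully bound extinction coefficients.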

DNA [11] = assay: Binding affinity to calf thymus DNA by absorption titration; format: nucleic-acid assay; conditions: Bos taurus; method in brief: as §4
[12] = Inhibition of alpha glucosidase (unknown origin) assessed as p-nitrophenyl alpha-D-glucopyranoside conversion to p-nitrophenol after 30 mins by spectrophotometric analysis; parameters: species or system Homo sapiens
[13] = Antioxidant activity assessed as nitric oxide scavenging activity after 150 mins by Greiss method; format: functional
[14] = Antioxidant activity assessed as hydroxyl radical scavenging activity after 15 mins by spectrophotometric analysis; format: functional
[15] = test system: Radical scavenging activity; assay: Antioxidant activity assessed as DPPH free radical scavenging activity by spectrophotometric analysis; format: functional
HCT-116 = assay: Cytotoxicity against human HCT116 cells incubated for 24 hrs followed by compound washout measured after 48 hrs by MTT assay; format: functional, cell-based
AGS = assay: Cytotoxicity against human AGS cells incubated for 24 hrs followed by compound washout measured after 48 hrs by MTT assay; format: functional, cell-based
HeLa = assay: Cytotoxicity against human HeLa cells incubated for 24 hrs followed by compound washout measured after 48 hrs by MTT assay; format: functional, cell-based

T1 sequence (P02769 whole entry): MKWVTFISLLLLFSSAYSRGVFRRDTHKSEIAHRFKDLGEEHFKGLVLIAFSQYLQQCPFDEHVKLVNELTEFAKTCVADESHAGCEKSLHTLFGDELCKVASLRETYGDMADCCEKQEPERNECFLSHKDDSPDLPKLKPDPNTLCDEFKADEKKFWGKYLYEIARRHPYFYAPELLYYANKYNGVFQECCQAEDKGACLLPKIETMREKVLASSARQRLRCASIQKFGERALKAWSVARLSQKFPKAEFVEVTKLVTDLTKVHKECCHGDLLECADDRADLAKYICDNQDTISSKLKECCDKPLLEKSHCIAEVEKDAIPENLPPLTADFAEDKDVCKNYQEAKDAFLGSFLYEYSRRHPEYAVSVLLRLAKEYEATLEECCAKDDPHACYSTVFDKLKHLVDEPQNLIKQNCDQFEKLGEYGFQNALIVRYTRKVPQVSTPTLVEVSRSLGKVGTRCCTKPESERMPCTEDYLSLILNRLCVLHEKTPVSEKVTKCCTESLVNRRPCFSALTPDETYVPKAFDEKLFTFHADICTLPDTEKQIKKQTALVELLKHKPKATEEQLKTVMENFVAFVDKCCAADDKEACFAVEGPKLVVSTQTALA

| Compound | Activity (Albumin [1]) | Activity (Albumin [2]) | Activity (Albumin [3]) | Activity (Albumin [4]) [%] | Kq (Albumin [5]) [×10⁵ /M] | Kb (Albumin [6]) [×10⁴ /M] | Kq (DNA [7]) [×10⁵ /M] | Kapp (DNA [8]) [×10⁵ /M] | Activity (DNA [9]) [%] | Activity (DNA [10]) [%] | Kb (DNA [11]) [×10⁵ /M] | IC50 [12] [µM] | IC50 [13] [µM] | IC50 [14] [µM] | IC50 [15] [µM] | IC50 (HCT-116) [µM] | IC50 (AGS) [µM] | IC50 (HeLa) [µM] |
| --- | --- | --- | --- | --- | --- | --- | --- | --- | --- | --- | --- | --- | --- | --- | --- | --- | --- | --- |
| COc1cc2c(cc1-c1c(OC)ccc3c1[nH]c1c4c(c(C)cc13)OC(C)(C/C=C(\C)CCC=C(C)C)C=C4)c1cc(C)c3c(c1n2C)C=CC(C)(C/C=C(\C)CCC=C(C)C)O3 (stereo not given) | Active | Active | Active | 36 | 2.21 | 0.09 | 0.3 | 0.13 | 28 | 54 | 2 | 69 | 8.6 | 13.2 | 41.8 |  |  |  |
| C[C@H]1O[C@H](O[C@H]2[C@H](O)[C@@H](O)[C@@H](O[C@H]3[C@H](O)[C@@H](O)C(O)O[C@@H]3CO)O[C@@H]2CO)[C@H](O)[C@@H](O)[C@@H]1N[C@H]1C=C(CO)[C@@H](O)[C@H](O)[C@H]1O (stereo not given in full) [ACARBOSE] |  |  |  |  |  |  |  |  |  |  |  | 15.2 |  |  |  |  |  |  |
| COc1ccc2c([nH]c3c4c(c(C)cc32)OC(C)(C/C=C(\C)CCC=C(C)C)C=C4)c1-c1ccc2[nH]c3c4c(c(C)cc3c2c1O)OC(C)(C/C=C(\C)CCC=C(C)C)C=C4 (stereo not given) | Active | Active | Active | 36 | 2.2 | 0.72 | 0.1 | 0.5 | 22 | 55 | 2.2 | 41.2 | 7.2 | 8.8 | 31.1 |  |  |  |
| C[C@@H]1O[C@@H](OC[C@H]2O[C@@H](Oc3c(-c4ccc(O)c(O)c4)oc4cc(O)cc(O)c4c3=O)[C@H](O)[C@@H](O)[C@@H]2O)[C@H](O)[C@H](O)[C@H]1O [RUTIN] |  |  |  |  |  |  |  |  |  |  |  |  | 4.7 | 19.4 | 4.7 |  |  |  |
| COc1ccc2c([nH]c3c4c(c(C)cc32)OC(C)(C/C=C(\C)CCC=C(C)C)C=C4)c1-c1c(O)ccc2[nH]c3c4c(c(C)cc3c12)OC(C)(C/C=C(\C)CCC=C(C)C)C=C4 (stereo not given) | Active | Active | Active | 47 | 3.52 | 1.02 | 0.32 | 1.6 | 44 | 82 | 4.3 | 45.4 | 6.5 | 12.3 | 31.9 | 22.3 | 23.2 | 17.2 |
| Cc1cc(C(C)(C)C)c(O)c(C(C)(C)C)c1 [BUTYLATED HYDROXYTOLUENE] |  |  |  |  |  |  |  |  |  |  |  |  | 8.6 | 11.5 | 4.5 |  |  |  |
